Test results from ChEMBL document CHEMBL3271971, “Antineoplastic and biochemical properties of arylsulfonylhydrazones of 2-formylpyridine N-oxide” (J Med Chem, 1976).

Tests used:
Format in all cases: functional
[1] = test system: Mus musculus; assay: Effect on RNA synthesis in tumor of CD-1 mouse allografted with mouse S180A cells assessed as [3H]-uridine incorporation at 20 mg/kg, ip pretreated for 1 hr followed by radiotracer-addition measured after 1 hr relative to control; settings: route intraperitoneal
How it was run: (§1)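 Sarcoma 180 ascites cells implanted 6 days earlier. Mice received a single ip dose of 10–80 mg/kg, then 1 h later an ip tracer: 200 μg thymidine-3H, 200 μg uridine-3H or 125 μg DL-leucine-14C. Tracer was incorporated for 1 h. Specific activity of tumor-cell DNA, RNA or protein is expressed as % of untreated controls. Values are means of 4-16 mice, each analyzed separately.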

[2] = test system: Mus musculus; assay: Effect on protein synthesis in tumor of CD-1 mouse allografted with mouse S180A cells assessed as [14C]-leucine incorporation at 20 mg/kg, ip pretreated for 1 hr followed by radiotracer-addition measured after 1 hr relative to control; settings: route intraperitoneal; how it was run: as §1
[3] = Antineoplastic activity against mouse Hepa129 cells allografted in C3H mouse assessed as mouse survival at 60 mg/kg administered qd for 6 days measured for 50 days relative to control
How it was run: (§2)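 Ascitic tumours were transplanted from an appropriate donor mouse carrying a 7-day tumour growth. Drug was given at 10–60 mg/kg/day for six consecutive days. Sensitivity was judged by prolongation of survival time relative to untreated tumour-bearing controls. Mice were weighed throughout, and percentage weight change from onset to end of therapy indicated toxicity.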

[4] = test system: Ehrlich; assay: Antineoplastic activity against mouse EAC cells allografted in CD-1 mouse assessed as mouse survival at 40 mg/kg administered qd for 6 days measured for 50 days relative to control; how it was run: as §2
[5] = test system: Mus musculus; assay: Effect on protein synthesis in tumor of CD-1 mouse allografted with mouse S180A cells assessed as [14C]-leucine incorporation at 80 mg/kg, ip pretreated for 6 hrs followed by radiotracer-addition measured after 1 hr relative to control; settings: route intraperitoneal
How it was run: (§3)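 Mice bearing 6-day Sarcoma 180 ascites implants received a single ip dose of 80 mg/kg. At the stated pretreatment time they were given ip tracer: 200 μg thymidine-3H, 200 μg uridine-3H or 125 μg DL-leucine-14C. After 1 h of incorporation, specific radioactivity of DNA, RNA or protein was read as % of control incorporation.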

[6] = test system: Mus musculus; assay: Effect on RNA synthesis in tumor of CD-1 mouse allografted with mouse S180A cells assessed as [3H]-uridine incorporation at 80 mg/kg, ip pretreated for 6 hrs followed by radiotracer-addition measured after 1 hr relative to control; settings: route intraperitoneal; how it was run: as §3

In the case of Cc1ccc(S(=O)(=O)N/N=C/c2cccc[n+]2[O-])cc1, the Activity [1] is reported as 71%, the Activity [2] is reported as 95% and the survival at 60 mg/kg [3] is reported as 20%. The survival at 40 mg/kg [4] was 50%, the Activity [5] was 89% and the Activity [6] was 50%.
